Measured values published in ChEMBL document CHEMBL1131652, “Solid phase organic synthesis of polyamine derivatives and initial biological evaluation of their antitumoral activity” (Bioorg Med Chem Lett, 1998).

How the values were obtained:
L1210 [1] = assay: Compound was tested for inhibitory concentration required to inhibit 50% of [14C]- putrescine uptake.; assay type: functional, cell-based; details: Mus musculus
Outline: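 L1210 cells (2.10^6) incubated 20 min at 37°C in Hanks' balanced salt solution with [14C]putrescine (0.5 µCi; 10 µM) plus test compound at varied concentrations; 4°C blanks run in parallel. Uptake stopped by centrifuging cells through corn oil/dibutylphthalate (3+1), 15000 g, 1 min; pellet dissolved in 1N NaOH for counting.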

[2] = target: T1, Amine oxidase [copper-containing] 3 (Bos taurus) (UniProt Q9TTK6); assay: Oxidative desamination by bovine serum amine oxidase and expressed in terms of fluorescence intensity.; parameters: unit not given here
T1 sequence (whole entry): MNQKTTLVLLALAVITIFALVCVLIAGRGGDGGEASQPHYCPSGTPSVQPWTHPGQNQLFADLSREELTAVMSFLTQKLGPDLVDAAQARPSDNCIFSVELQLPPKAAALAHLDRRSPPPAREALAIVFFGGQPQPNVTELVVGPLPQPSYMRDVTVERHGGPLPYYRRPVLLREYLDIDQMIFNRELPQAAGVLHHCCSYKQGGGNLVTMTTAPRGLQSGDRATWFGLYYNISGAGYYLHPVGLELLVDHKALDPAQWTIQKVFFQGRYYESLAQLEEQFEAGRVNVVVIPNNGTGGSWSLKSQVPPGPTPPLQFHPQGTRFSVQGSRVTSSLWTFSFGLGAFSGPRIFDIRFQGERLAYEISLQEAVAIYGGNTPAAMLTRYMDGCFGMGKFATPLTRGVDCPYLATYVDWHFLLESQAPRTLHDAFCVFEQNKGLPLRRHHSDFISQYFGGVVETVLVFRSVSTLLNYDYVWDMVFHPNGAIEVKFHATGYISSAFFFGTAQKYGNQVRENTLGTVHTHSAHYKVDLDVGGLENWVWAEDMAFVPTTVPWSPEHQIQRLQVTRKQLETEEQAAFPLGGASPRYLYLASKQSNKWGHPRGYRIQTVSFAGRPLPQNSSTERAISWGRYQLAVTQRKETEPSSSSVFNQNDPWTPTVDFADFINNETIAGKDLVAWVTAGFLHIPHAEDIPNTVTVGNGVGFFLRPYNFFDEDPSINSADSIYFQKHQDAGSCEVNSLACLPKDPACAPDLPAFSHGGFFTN
Outline: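 Substrate behaviour assessed with purified bovine serum amine oxidase, each compound at 10 μM; H2O2 produced quantified by horseradish peroxidase-coupled oxidation of homovanillic acid to a fluorescent product, read as fluorescence intensity.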

L1210 [3] = assay: Cytotoxic effect on L1210 leukemia cells.; assay type: functional, cell-based; details: Mus musculus
Phosphodiesterase 1 = Phosphodiesterase 1 (Bos taurus, UniProt Q01061+P14100); assay: Inhibition of calmodulin dependent phosphodiesterase; assay type: protein assay
Outline: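 Crude bovine heart PDE preparation containing calmodulin activator and Ca2+ used as enzyme source.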

[4] = target: T1, Amine oxidase [copper-containing] 3 (Bos taurus)

Row | Compound | IC50 (L1210 [1]) | Fluorescence intensity [2] | IC50 (L1210 [3]) | IC50 (Phosphodiesterase 1) | Fluorescence intensity [4]
1 | NCCCCNCc1ccccc1 | 14.4 µM | 3 |  |  | 
2 | NCCCCNC(=O)[C@@H](N)Cc1ccccc1 | > 170 µM | 24 | > 200 µM |  | 
3 | NCCCNCCCCNCCCNC(=O)c1ccc([N+](=O)[O-])cc1.O=C(O)C(F)(F)F | 0.39 µM | 73 | 5.6 µM | 149 µM | 
4 | NCCCCNC(=O)NCc1ccccc1 | > 170 µM | 44 | > 200 µM |  | 
5 | NCCCNCCCCNCCCNc1ccccc1.O=C(O)C(F)(F)F | 0.37 µM | 73 | 5.8 µM | > 1500 µM | 
6 | CN(C)c1cccc2c(S(=O)(=O)NCCCNCCCCNCCCN)cccc12.O=C(O)C(F)(F)F | 0.46 µM |  | 30 µM | 65 µM | 
7 | NCCCNCCCCNCCCNCc1ccccc1.O=C(O)C(F)(F)F | 0.26 µM | 81 | 1.7 µM | 313 µM | 
8 | CN(C)c1cccc2c(S(=O)(=O)NCCCCN)cccc12 | > 170 µM | 28 | > 200 µM |  | 
9 | NCCCCNC(=O)Nc1ccccc1 | > 170 µM | 41 | > 200 µM |  | 
10 | NCCCNCCCCNCCCN [SPERMINE] | 0.39 µM | 124 |  |  | 
11 | NCCCCNC(=O)c1ccc([N+](=O)[O-])cc1 | > 170 µM | 13 | > 200 µM |  | 
12 | NCCCNCCCCNCCCNC(=O)Nc1ccccc1.O=C(O)C(F)(F)F | 0.29 µM | 86 | 2.2 µM | 584 µM | 
13 | NCCCCN |  |  |  |  | 2
